A short description of experiment [1]: Her2 expression decrease, cell viability multiplex – SKBR3 breast tumor cells, AlphaScreen, ATP viability, primary screen (AID 461;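 active = Her2 level under about 52% in both replicate screens, with viability over 70% of control, limit read from the data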;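 as to Her2 level: lower value means less Her2 protein in the cells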;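 as to viability: percent of carrier control wells set as 100% viability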). Conditions: SKBR3 Her2 protein level, 18-24 h, measured here: SKBR3 viability, ATP luminescence, at 10 µM. (Alpha assays give light when donor and acceptor beads are brought close together.)
The target of experiment [2] is Receptor tyrosine-protein kinase erbB-2 (Homo sapiens) (UniProt P04626). Described as above. As to conditions: 18-24 h, at 10 µM, stronger effect = lower value.
The nature of experiment [3]: reduced viability of SK-BR-3 breast cancer cells – cell-based, 24 h, human, pilot screen (AID 572).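 Also: compound exposure lasted between 18 and 24 h rather than exactly 24 h; 100% = carrier-treated control wells.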 As to conditions: SK-BR-3 viability, CellTiter-Glo luminescence, at 10 µM, stronger effect = lower value. In general terms: Cellular ATP, detected with luciferase, serves as a proxy for viable cell number.
The nature of experiment [4]: HUVEC growth inhibition – cell-based, human, primary screen (AID 575;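 active = viability at or below 30% in both replicate assays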;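 also: 100% = median of untreated cell wells with 0.1% DMSO on each plate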). As to conditions: HUVEC proliferation, CellTiter-Glo luminescence, 72 h; at 10 µM; stronger effect = lower value. The method in brief:
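Timing: 72 h treatment at 37 °C; material: HUVEC primary cells; technique: CellTiter-Glo luminescence measuring cellular ATP; controls: vehicle and MePR control wells; measure: percent of median DMSO-control luminescence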

The nature of experiment [5]: MRP1 drug-resistance reversers in H69AR cells – cell-based, doxorubicin co-treatment, pilot screen (AID 601;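 active = viability loss from added drug above about 55%, and viability with drug at most 40%, in both replicates, limit read from the data, passing the limit was not always enough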). Conditions: CellTiter-Glo, 72 h, at 10 µM; for differential viability (reversal): stronger effect = higher value.
Experiment [6] in a line: yeast transport mutant growth inhibition pilot in 384-well plates, post-Golgi transport modulator project (AID 636; in the data active = inhibition above about 31%). As to conditions: absorbance 615 nm, about 18 h, stronger effect = higher value.
A short description of experiment [7]: growth suppression of yeast trafficking mutant, preliminary HTS, modulators of trafficking downstream of Golgi apparatus project, 1536-format plate, OD 615 nm (AID 637; in the data active = inhibition above about 30%). As to conditions: yeast transport mutant growth, absorbance 615 nm, 18 h; stronger effect = higher value.
The mark [8] stands for this setting: H69AR cells + 2 uM doxorubicin, measured here: viability with 2 uM doxorubicin, stronger effect = lower value.
Setting [9] is: H69AR cells, compound alone cytotoxicity.

Each structure is given as a SMILES string. Calls of active or inactive are those of the source.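 The calls were made as follows, unless noted: active = viability at or below 10% of carrier control in both of two separate runs; inconclusive = viability at or below 10% in only one of the two runs; inactive = the rest.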

Receptor tyrosine-protein kinase erbB-2 (Homo sapiens), sequence (P04626 whole entry, looked up): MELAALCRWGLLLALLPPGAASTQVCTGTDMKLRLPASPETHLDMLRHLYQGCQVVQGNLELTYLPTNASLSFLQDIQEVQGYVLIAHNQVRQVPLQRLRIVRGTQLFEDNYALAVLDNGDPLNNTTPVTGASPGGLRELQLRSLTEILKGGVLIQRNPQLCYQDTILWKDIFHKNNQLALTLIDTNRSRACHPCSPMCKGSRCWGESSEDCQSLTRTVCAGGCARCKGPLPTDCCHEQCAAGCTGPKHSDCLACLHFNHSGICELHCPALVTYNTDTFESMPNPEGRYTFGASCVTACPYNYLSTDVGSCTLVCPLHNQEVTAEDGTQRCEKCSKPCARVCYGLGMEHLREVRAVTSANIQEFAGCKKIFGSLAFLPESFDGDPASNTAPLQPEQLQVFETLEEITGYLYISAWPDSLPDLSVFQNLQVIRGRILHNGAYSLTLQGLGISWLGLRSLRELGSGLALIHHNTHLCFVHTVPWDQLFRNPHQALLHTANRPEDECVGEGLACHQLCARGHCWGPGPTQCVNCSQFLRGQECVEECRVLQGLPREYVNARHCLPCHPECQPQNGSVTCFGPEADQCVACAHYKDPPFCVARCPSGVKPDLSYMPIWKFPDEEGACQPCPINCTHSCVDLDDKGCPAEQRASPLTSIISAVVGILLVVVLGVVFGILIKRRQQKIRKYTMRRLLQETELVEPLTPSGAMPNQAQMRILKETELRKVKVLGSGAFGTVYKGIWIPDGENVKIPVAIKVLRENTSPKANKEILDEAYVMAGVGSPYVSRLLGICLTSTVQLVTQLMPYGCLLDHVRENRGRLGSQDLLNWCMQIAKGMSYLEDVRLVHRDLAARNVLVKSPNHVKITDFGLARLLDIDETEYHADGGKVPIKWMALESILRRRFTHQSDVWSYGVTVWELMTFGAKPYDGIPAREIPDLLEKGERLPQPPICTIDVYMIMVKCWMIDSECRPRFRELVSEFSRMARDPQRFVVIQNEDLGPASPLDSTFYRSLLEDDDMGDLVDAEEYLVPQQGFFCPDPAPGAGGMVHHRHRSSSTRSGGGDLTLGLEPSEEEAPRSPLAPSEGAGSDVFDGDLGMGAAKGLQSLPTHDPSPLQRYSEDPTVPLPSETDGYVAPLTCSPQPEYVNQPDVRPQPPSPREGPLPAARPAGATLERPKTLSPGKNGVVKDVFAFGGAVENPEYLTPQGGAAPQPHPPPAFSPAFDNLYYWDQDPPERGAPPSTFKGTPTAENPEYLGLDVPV

As a reminder, the viability is a read-out of living cells in per cent, often relative to untreated cells. By inhibition is commonly meant the drop in the measured response relative to a control, in per cent. Turning to `Cc1ccc(NC(=O)COS(=O)c2ccc(C)cc2)cc1` (centres undefined), the viability was 97% in experiment [1]; 97% (inactive) in experiment [3]; 69% (inactive) in experiment [4]; 41.3% in experiment [5] (setting [8]); 38.6% in experiment [5] (setting [9]). For the same molecule, in experiment [2], the Her2 level was 95.5% (inactive). The differential viability (reversal) in experiment [5] (H69AR cells + 2 uM doxorubicin) is -2.71% (inactive). The inhibition was -1.69% (inactive) in experiment [6] and -0.63% (inactive) in experiment [7].

Take `C/C(Cl)=C/Cn1c(SCc2ccc(Cl)cc2)nc2c1c(=O)[nH]c(=O)n2C`: the viability in experiment [1] was 102%; in experiment [3] it was 102% (inactive); in experiment [4], 78.8% (inactive); in experiment [5] (setting [8]), 60.4%; in experiment [5] (setting [9]), 54.3%. The Her2 level in experiment [2] is 110% (inactive). The differential viability (reversal) in experiment [5] (H69AR cells + 2 uM doxorubicin) is -6.12% (inactive). The inhibition is -1.33% (inactive) in experiment [6] and -7.1% (inactive) in experiment [7].

`Cc1ccc(CNC(=O)c2coc(=O)c3ccccc23)o1`: the viability was 93.5% in experiment [1]; 93.5% (inactive) in experiment [3]; 81.8% (inactive) in experiment [4]; 67% in experiment [5] (setting [8]); 42.4% in experiment [5] (setting [9]). In experiment [2], the Her2 level is 81% (inactive). The differential viability (reversal) in experiment [5] (H69AR cells + 2 uM doxorubicin) was -24.6% (inactive). Moreover, the inhibition in experiment [6] was -0.53% (inactive); in experiment [7] it was -5.82% (inactive).

`CCOC(=O)c1sc2nc(SCC(=O)NCc3ccco3)n(Cc3ccccc3)c(=O)c2c1C`: the viability is 90.5% in experiment [1]; 90.5% (inactive) in experiment [3]; 82% (inactive) in experiment [4]; 33% in experiment [5] (setting [8]); 46% in experiment [5] (setting [9]). The Her2 level in experiment [2] was 84% (inactive). Also, in experiment [5] (H69AR cells + 2 uM doxorubicin), the differential viability (reversal) is 13% (inactive). Further, the inhibition in experiment [6] is -5.68% (inactive); in experiment [7], 0.98% (inactive).

Turning to `C=CCn1c(N)c(C(=O)OC(C)(C)C)c2nc3ccccc3nc21`, the viability in experiment [1] is 102%; in experiment [3], 102% (inactive); in experiment [4], 70.5% (inactive); in experiment [5] (setting [8]) it was 66.7%; in experiment [5] (setting [9]), 50.8%. Besides, in experiment [2], the Her2 level is 90.5% (inactive). Further, the differential viability (reversal) in experiment [5] (H69AR cells + 2 uM doxorubicin) is -15.9% (inactive). The inhibition was 0.66% (inactive) in experiment [6] and 1.94% (inactive) in experiment [7].

`CCOC(=O)c1c(C)[nH]c(C(=O)COC(=O)c2ccc(F)c(S(=O)(=O)N3CCOCC3)c2)c1C`: the viability in experiment [1] was 88.5%; in experiment [3] it was 88.5% (inactive); in experiment [4], 62.4% (inactive); in experiment [5] (setting [8]), 52.5%; in experiment [5] (setting [9]) it was 63.9%. Also, the Her2 level in experiment [2] was 79.5% (inactive). Moreover, in experiment [5] (H69AR cells + 2 uM doxorubicin), the differential viability (reversal) is 11.4% (inactive). Moreover, the values for the inhibition in experiment [6] and in experiment [7] were -5.47% (inactive) and -1.97% (inactive), respectively.

`C=CCSC1=C(C#N)C(c2ccccc2C)CC(=O)N1` (centres undefined): the viability was 95.5% in experiment [1]; 95.5% (inactive) in experiment [3]; 89% (inactive) in experiment [4]; 10.6% in experiment [5] (setting [8]); 10.1% in experiment [5] (setting [9]). For the same molecule, the Her2 level in experiment [2] is 99% (inactive). In addition, the differential viability (reversal) in experiment [5] (H69AR cells + 2 uM doxorubicin) was -0.42% (inactive). The inhibition in experiment [6] was -2.21% (inactive); in experiment [7], -2.38% (inactive).

As to `Cc1ccc(C)c(-c2nc3ccc(N)cc3[nH]2)c1`, the viability is 122% in experiment [1]; 122% (inactive) in experiment [3]; 68.3% (inactive) in experiment [4]; 68.3% in experiment [5] (setting [8]); 52.8% in experiment [5] (setting [9]). In experiment [2], the Her2 level is 101% (inactive). In experiment [5] (H69AR cells + 2 uM doxorubicin), the differential viability (reversal) was -15.6% (inactive). The inhibition is -6.35% (inactive) in experiment [6] and 5.67% (inactive) in experiment [7].

As to `CCCNC(=O)c1c(N)n(-c2cc(OC)cc(OC)c2)c2nc3ccccc3nc12`, the viability in experiment [1] was 89%; in experiment [3], 89% (inactive); in experiment [4], 38.6% (inactive); in experiment [5] (setting [8]), 66.7%; in experiment [5] (setting [9]) it was 57.6%. In addition, in experiment [2], the Her2 level was 73.5% (inactive). In addition, the differential viability (reversal) in experiment [5] (H69AR cells + 2 uM doxorubicin) is -9.04% (inactive). The inhibition was -3.87% (inactive) in experiment [6] and 2.3% (inactive) in experiment [7].

`Cc1ccc(/C=c2\s/c(=C(/C#N)C(=O)N3CCCC3)n(Cc3ccco3)c2=O)s1`: the viability in experiment [1] is 87.5%; in experiment [3], 87.5% (inactive); in experiment [4], 59.3% (inactive); in experiment [5] (setting [8]), 28.1%; in experiment [5] (setting [9]) it was 43.9%. The Her2 level in experiment [2] is 79% (inactive). The differential viability (reversal) in experiment [5] (H69AR cells + 2 uM doxorubicin) was 15.8% (inactive). Moreover, the inhibition is -1.95% (inactive) in experiment [6] and 1.9% (inactive) in experiment [7].

On to `CC(C)Cn1c(=O)c(C(=O)NCc2ccccn2)c(O)c2ccccc21`, for which the viability was 110% in experiment [1]; 110% (inactive) in experiment [3]; 61.4% (inactive) in experiment [4]; 67.3% in experiment [5] (setting [8]); 52.3% in experiment [5] (setting [9]). In addition, in experiment [2], the Her2 level was 78.5% (inactive). The differential viability (reversal) in experiment [5] (H69AR cells + 2 uM doxorubicin) was -15% (inactive). Moreover, the inhibition in experiment [6] was -7.43% (inactive); in experiment [7], -3.17% (inactive).

For the molecule `Cc1ccccc1OCCCN1C(=O)C(=O)c2cccc(C)c21`, the viability in experiment [1] is 106%; in experiment [3], 106% (inactive); in experiment [4], 77.7% (inactive); in experiment [5] (setting [8]) it was 49.4%; in experiment [5] (setting [9]), 33%. Besides, the Her2 level in experiment [2] was 72% (inactive). Besides, the differential viability (reversal) in experiment [5] (H69AR cells + 2 uM doxorubicin) is -16.4% (inactive). For the same molecule, the inhibition in experiment [6] is 2.56% (inactive); in experiment [7], -1.33% (inactive).

Regarding `COc1ccc(-c2noc(CCC(=O)NCCCN3CCC(Cc4ccccc4)CC3)n2)cc1`, the viability in experiment [1] was 87.5%; in experiment [3], 87.5% (inactive); in experiment [4] it was 33.1% (inactive); in experiment [5] (setting [8]), 64.4%; in experiment [5] (setting [9]) it was 63%. Further, in experiment [2], the Her2 level is 77% (inactive). Also, the differential viability (reversal) in experiment [5] (H69AR cells + 2 uM doxorubicin) was -1.48% (inactive). The inhibition in experiment [6] was 1.05% (inactive); in experiment [7], -6% (inactive).

`CCCc1cc(-c2n[nH]c(C)c2-c2ccc(C(=O)OCC)o2)c(O)cc1O`: the viability in experiment [1] is 78%; in experiment [3] it was 78% (inactive); in experiment [4], 39.4% (inactive); in experiment [5] (setting [8]) it was 38.2%; in experiment [5] (setting [9]), 28%. Besides, in experiment [2], the Her2 level is 72% (inactive). Further, in experiment [5] (H69AR cells + 2 uM doxorubicin), the differential viability (reversal) was -10.2% (inactive). In addition, the values for the inhibition in experiment [6] and in experiment [7] were -4.74% (inactive) and 1.45% (inactive), respectively.

For `CCCc1nc2ccccc2c(=O)n1NC(=O)c1c(O)c2cccc3c2n(c1=O)CCC3`, the viability in experiment [1] was 113%; in experiment [3] it was 113% (inactive); in experiment [4] it was 83.5% (inactive); in experiment [5] (setting [8]) it was 72.1%; in experiment [5] (setting [9]), 66%. The Her2 level in experiment [2] was 87.5% (inactive). Besides, the differential viability (reversal) in experiment [5] (H69AR cells + 2 uM doxorubicin) is -6.06% (inactive). For the same molecule, the inhibition in experiment [6] was -5.2% (inactive); in experiment [7], 14.1% (inactive).

Consider `Cc1csc2ncc(C(=O)Nc3ccccc3Cl)c(=O)n12`, for which the viability is 87.5% in experiment [1]; 87.5% (inactive) in experiment [3]; 66.8% (inactive) in experiment [4]; 44.5% in experiment [5] (setting [8]); 48.3% in experiment [5] (setting [9]). Also, the Her2 level in experiment [2] is 86% (inactive). Moreover, in experiment [5] (H69AR cells + 2 uM doxorubicin), the differential viability (reversal) was 3.82% (inactive). Further, the values for the inhibition in experiment [6] and in experiment [7] were -4.13% (inactive) and 4.5% (inactive), respectively.
